Experimental data: ChEMBL document CHEMBL1142349, “Molecular modeling study and synthesis of novel pyrrolo[2,3-d]pyrimidines and pyrrolotriazolopyrimidines of expected antitumor and radioprotective activities” (Bioorg Med Chem, 2008)

How the values were obtained:
Ehrlich [1] = assay: Cytotoxicity against mouse Ehrlich Ascites carcinoma assessed as non viable cells at 50 umol/mL after 2 hrs by trypan blue exclusion assay; assay type: functional
In short: (§1)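 EAC cells at 2.5 × 10^6/ml in saline. Compounds were dissolved in DMSO:saline (7:3). 100 µL cell suspension was mixed with compound and made to 1 mL with saline, giving final 200, 100, 75, 50 and 25 µM. Incubated 2 h at 37 °C. Trypan blue exclusion gave % non-viable cells. IC50 was read from the survival-ratio vs concentration curve.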

Ehrlich [2] = assay: Cytotoxicity against mouse Ehrlich Ascites carcinoma assessed as non viable cells at 75 umol/mL after 2 hrs by trypan blue exclusion assay; assay type: functional; in short: as §1
Ehrlich [3] = assay: Cytotoxicity against mouse Ehrlich Ascites carcinoma assessed as non viable cells at 100 umol/mL after 2 hrs by trypan blue exclusion assay; assay type: functional; in short: as §1
Ehrlich [4] = assay: Cytotoxicity against mouse Ehrlich Ascites carcinoma assessed as non viable cells at 200 umol/mL after 2 hrs by trypan blue exclusion assay; assay type: functional; in short: as §1
Ehrlich [5] = assay: Cytotoxicity against mouse Ehrlich Ascites carcinoma assessed as non viable cells at 25 umol/mL after 2 hrs by trypan blue exclusion assay; assay type: functional; in short: as §1
[6] = Cytotoxicity against mouse Ehrlich Ascites carcinoma after 2 hrs by trypan blue exclusion assay; assay type: functional; in short: as §1
Mus musculus [7] = assay: Radioprotective activity against gamma-irradiated Swiss albino mouse assessed as increase in blood glutathione level at 150 mg/kg, ip after 7 days; details: route intraperitoneal
Mus musculus [8] = assay: Radioprotective activity against gamma-irradiated Swiss albino mouse assessed as reduction of plasma lipid peroxide level at 150 mg/kg, ip after 7 days; assay type: functional; details: route intraperitoneal
In short: (§2)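 Female Swiss albino mice (25–30 g) were dosed ip at 150 mg/kg in CMC every other day ×3 over 7 days. Each dose was given 30 min before 6 Gy whole-body γ-irradiation (Cs-137, 0.86 Gy/min). Mice were fasted 16 h and bled by heart puncture 1 day after the last irradiation. Plasma lipid peroxide was measured as MDA (Yoshioka). Values are mean ± SE, n=8, as % change from control, with t test.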

Mus musculus [9] = assay: Radioprotective activity against gamma-irradiated Swiss albino mouse assessed as reduction of plasma lipid peroxide level at 150 mg/kg, ip after 7 days relative to control; assay type: functional; parameters: scale not given: the % may be the effect or the level left; details: route intraperitoneal; in short: as §2
Mus musculus [10] = assay: Radioprotective activity against gamma-irradiated Swiss albino mouse assessed as increase in blood glutathione level at 150 mg/kg, ip after 7 days relative to control; details: route intraperitoneal

SMILES | Activity (Ehrlich [1]) [%] | Activity (Ehrlich [2]) [%] | Activity (Ehrlich [3]) [%] | Activity (Ehrlich [4]) [%] | Activity (Ehrlich [5]) [%] | IC50 [6] [µM] | Activity (Mus musculus [7]) [mg/dL] | Activity (Mus musculus [8]) [µmol/mL] | Activity (Mus musculus [9]) [%] | Activity (Mus musculus [10]) [%]
NS(=O)(=O)c1ccc(-n2cc(-c3ccccc3)c3c2ncn2nc(-c4ccccc4)nc32)cc1 | 0 | 0 | 0 | 0 | 0 | > 200 | – | – | – | –
NS(=O)(=O)c1ccc(-n2cc(-c3ccccc3)c3/c(=N/C(=O)c4ccc(Cl)cc4)n(NC(=O)c4ccc(Cl)cc4)cnc32)cc1 | – | – | – | – | – | – | 304 | 80.3 | 101 | 386
NS(=O)(=O)c1ccc(-n2cc(-c3ccccc3)c3c2ncn2ncnc32)cc1 | 0 | 15 | 60 | 90 | 0 | 100 | – | – | – | –
N#Cc1c(-c2ccccc2)cn(-c2ccc(S(N)(=O)=O)cc2)c1N | 80 | 100 | 100 | 100 | 40 | 88.8 | – | – | – | –
COc1cccc2c1C(=O)c1c(O)c3c(c(O)c1C2=O)C[C@@](O)(C(=O)CO)C[C@@H]3O[C@H]1C[C@H](N)[C@H](O)[C@H](C)O1 [DOXORUBICIN] | 55 | 64 | 75 | 100 | 20 | 81.5 | – | – | – | –
CC(=O)NS(=O)(=O)c1ccc(-n2cc(-c3ccccc3)c3c2ncn2nc(C)nc32)cc1 | 5 | 20 | 80 | 100 | 0 | 75.8 | – | – | – | –
N=c1c2c(-c3ccccc3)cn(-c3ccc(S(N)(=O)=O)cc3)c2ncn1NC(=S)Nc1ccccc1 | 60 | 80 | 95 | 100 | 50 | 26.5 | – | – | – | –
NS(=O)(=O)c1ccc(-n2cc(-c3ccccc3)c3c2ncn2nc(S)nc32)cc1 | 0 | 20 | 80 | 80 | 0 | 90.2 | – | – | – | –
N#CCc1nc2c3c(-c4ccccc4)cn(-c4ccc(S(N)(=O)=O)cc4)c3ncn2n1 | 0 | 15 | 80 | 90 | 0 | 90.2 | – | – | – | –
N#Cc1c(N)nn2cnc3c(c(-c4ccccc4)cn3-c3ccc(S(N)(=O)=O)cc3)c12 | 0 | 0 | 0 | 0 | 0 | > 200 | – | – | – | –
